# Reference: the EternaBench riboswitch data
# Tested on: MS2 coat protein
# Assay: apparent Kd, MS2 coat protein; higher = weaker binding; RNA-MaP array; FMN 200 µM where present
# Procedure, shortened: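 Green signal was scaled to red-channel RNA signal and control-cluster median Fmax, and the apparent Kd was taken as the median of filtered per-cluster binding-curve fits. The binding series used SNAP-549-labelled MS2 coat protein from 0.7 or 1.5 nM, doubling to 3 µM, on designs transcribed by stalled E. coli RNA polymerase on Illumina sequencing-chip clusters. Each series ran without and then with constant ligand in 100 mM Tris-HCl pH 7.5, 80 mM KCl, 4 mM MgCl2, BSA, DTT, yeast tRNA and Tween-20.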
# [1] = designed as: ON switch for flavin mononucleotide, no ligand
# [2] = ligand present: flavin mononucleotide, designed as: ON switch for flavin mononucleotide
# [3] = designed as: OFF switch for flavin mononucleotide, no ligand
# [4] = ligand present: flavin mononucleotide, designed as: OFF switch for flavin mononucleotide
Sequence,apparent Kd [1] [nM],apparent Kd [2] [nM],apparent Kd [3] [nM],apparent Kd [4] [nM]
CCGGAAACGGGUAGCUGUACAUGAGGAUCACCCAUGUGAUCAUAGGAUAUGGAACCUAAUUGGUUCCAGAAGGAUGUCAGCUAC,237,598,,
UGAUAGGACAGAGGAUAUACCGAUAGGAGAUACUAUCGACUAGUCCUCACAUGAGGAUCACCCAUGUAGAAGGCUGUCCUAUCU,,,22.8,269
UUCCUACAUGAGGAUCACCCAUGUCAGGAUAUGUAGACGCAAAUUUACGAUUUGCGGAAUAGAAGGGACGUGAC,,,24.1,25.9
CGUCCUUAGUGAGGAUAUCAGAAACUACGGAAAUGAGAAGGCACAUGAGGAUCACCCAUGUAAAUAACGGCCGGUCUUGGCAGC,,,7.27,15.2
CGAUAAUAUAGUUAUCCGUAGCGAACAUGAGGAUCACCCAUGUAGGAUAUGUUACUAAACUAGUAACAGAAGGACAUGAGUCUU,,,28.5,178
GCGUGUCGUGUAGGAUAUGACACAGGAAACUGGUCAGAAGGACAUGAGGAUCACCCAUGUAAAAUGUUCAAGAAUAACGCAUGC,,,27.8,39.2
AUUAUUUUGUAGAAGGACGACUAUUAAUUUUUCGUAGGAUAUACUAUUUACAUGAGGAUCACCCAUGUUUAAAUGGAACAAUGU,,,9.32,10.4
GCCAGAGCAGGAUAUUCAAUAAUCCACAUGAGGAUCACCCAUGUCUAGCGAAAGCUAGAGGGAGAAGGGCUCUGGC,,,79.3,33.7
CAUGCGGGCGGGUUUUUGAUACAUGAGGAUCACCCAUGUCUUGAGGAUAUCUUUGCAACACGCCAAGAGAAGGCAAGGCGUUUC,,,33.6,107
UGGCGUUGAGGAUAUACAUUGAAUAAGAUUCAUGUAAAACUACAUGAGGAUCACCCAUGUAGAAGGCAAUGCCU,,,16.9,27.7
UGUCGGAGCAGAGGAUAUUACAUGAGGAUCACCCAUGUAUGAACCAAAAGCUGGAAACAGCAAUGUAAGAAGGCUGCUCCGACA,,,11.8,123
CAAAUUAGCGAGAAGGAGCGCCCGUAGGUACAUGAGGAUCACCCAUGUCCUUUGUGCUCUACGCGCUAGGAUAUCGAUAAACAG,,,12.8,99.4
UUGCGGUCAGGAUAUGCAUGGCGGGACUUGCGUCGUGGCGUGGAGAAGGGACAUGAGGAUCACCCAUGUGGAGG,,,97.1,99.3
AGGAAGUAAAGAGACAUGAGGAUCACCCAUGUGACUGCAUCACAGGAUAUGUCGAGCGAAGCACAACAGAAGGGUGAUCAGGGC,65.2,120,,
UGUCGGAGCAGAGGAUAUUACAUGAGGAUCACCCAUGUAUGAACCAAUAGCUGGAAACAGCAAUCUAAGAAGGCUGCUCCGACA,,,4.47,4.34
AAUAGUAAGUAGAAGGUAGUAAGUAUGUUAAUCUUGUUAACAUGAGGAUCACCCAUGUAGACUACUAAGGAUAUACAUCGAUAG,,,14.3,13.7
AAGAAGUGAGGAUAUGCAGUGGCCUGUAGACGCAAGCACUUGUAGAAGGCACAUGAGGAUCACCCAUGUUUAAA,,,35,32.8
AGUGUUUCGUUGUGACCCAUUCACAUGAGGAUCACCCAUGUAGAGGAUAUAGGUCACCACGGUUCCUAGAAGGCUGCAGGUGUG,,,5.71,7.3
GUUAUGUCAGGAUAUGCUUAUGGUGGGUGCUCAGACAUGAUGCAGAAGGGACAUGAGGAUCACCCAUGUACUGU,,,593,435
UUAGCAACAUGAGGAUCACCCAUGUAGGAUAUCGCUAUUGUAAUCAUGAAACAUGAUUACAAUAGCGAGAAGGACAUAUGCUGG,,,22.4,19.5
GUAGAGUAAGGAUAUGUAGAAUAGGAUAGAAUGGUUAGAAUACAGAAGGUACAUGAGGAUCACCCAUGUAAUGU,,,17.7,19.6
AGCCGCUUAGGAUAUACCUAGAUUCUUCCGCGCUGUACGGUACAUGAGGAUCACCCAUGUAGAAGGAGGUGGCA,,,23.5,29.7
GGUCGUCACAUAUACAUGAGGAUCACCCAUGUCAAAAGACAUGAGGAUAUGGAUCCUAAUUGGAUCCAGAAGGCAUGGACGACC,986,47.3,,
CCUUUAUUUUCAGGAUAUCCGUUUAGGUAGAUAACAUGAGGAUCACCCAUGUCCAUGUUGUAAGUGGAGAAGGGAAAGAGUGGG,182,120,,

Sequence,apparent Kd [1] [nM],apparent Kd [2] [nM],apparent Kd [3] [nM],apparent Kd [4] [nM]
GCUGUCGCAUGAGGAUAUGGUCAGGUUUCCUGACCAGAAGGCAUGUCGAUAGACAUGAGGAUCACCCAUGUAGUAAAGACAGCA,855,66.1,,
AGAUGGUAUAUAGGAUAUCAUGUGCAAACAUGAGGAUCACCCAUGUAGAAACGUCAGUUUAAUAAUGAGAAGGAUAUACCAUCU,31.9,11.5,,
UCUGGUCAAGGAUAUGCGUAAUGUGUUACGGCACGAGGUCUACAUGAGGAUCACCCAUGUAGAAGGUGAUCAGA,,,18,17.9
GCUUGUGUUGAGGAUAUGCGCCGGCUCGCUGGCGCAGAAGGCGGCACAUGAGGAUCACCCAUGUCAGUUCGCGC,,,19,157
GGAUAGGACAGAGGAUAUACGUGCUAGAGAUACAAGCAAAAUUUCCUCACAUGAGGAUCACCCAUGUAGAAGGCUGUCCUAUCG,,,43.7,432
UGAUAGGACAGAGGAUAUACGUGCUAGAGAUACUAGCAAAAUAUCCUCACAUGAGGAUCACCCAUGUAGAAGGCUGUCCUAUCU,,,18,83.3
AUCUGACAUGAGGAUCACCCAUGUAUUCGAGCAUGAGGAUAUAUGACUCGUCAUCGGCGGAUAGAAGGCAUGGUUG,97.5,189,,
AGGAAGUUAGGAUAUGCUGCUCGUCACUUGCGUGAUGAGUAGCAGAAGGAACAUGAGGAUCACCCAUGUAAAAA,,,27.7,22.2
AUGGUUGUCGUAGGAUAUGUAGGAUAUUCCUACAUGAGGAUCACCCAUGUUCGCAUGGAAGAAGGACAGAAGGACGAUGACCAC,1480,9.4,,
CCUAGUUGGUAAGGAUAUCCUACACUGUUCUGACCCGUGCGAGCUACAUGAGGAUCACCCAUGUGGGAGAAGGUGCGUCAACGC,,,18.2,17.9
UCGAACGGAAACAAAGUAAAUAGACAUGAGGAUCACCCAUGUAAGGAUAUGCCUACUAAAAGUAGGCAGAAGGUACGCGUUCGA,,,16.5,20.7
AUGAUGUCAGGAUAUCGUUGGCUCACUUGUGUGUGCCAGUUCGAGAAGGGACAUGAGGAUCACCCAUGUUUUUA,,,45,252
AAUAUGUUGCAGAAGGCUAUAUUGUUGUAGUACCUCAUGACAUGAGGAUCACCCAUGUUUGUGUUGGAGGAUAUGCAAUAUAUU,,,7.82,7.07
CUCGGACAUGAGGAUCACCCAUGUGAGGAUAUGGCGCGAUCGUCGAAAGACGAUAGCGCCAGAAGGCACAAAUG,,,65.4,195
GGCAUAAACGAGGAUAUCGAUACGGAAACGUAUCGAGAAGGUGUAACAUGAGGAUCACCCAUGUUCCUCAAGCC,,,38.6,39.5
UAUGUAUCCUCGGGAUCCACAUGAGGAUCACCCAUGUAGACUCAGGAUAUCCAAUGCGUUGACAGGGAGAAGGGAGUUCGCAUG,,,44.2,36.2
AUGCUUUAUGUAGGAUAUGCAUACGGUACGUAUGCAGAAGGACAUGAGGAUCACCCAUGUAUAUUAUUAUUACAUAUCAUACAU,,,26.6,377
AACGGGUGGGUAGGAUAUGGCUAUGUCUCAUUGCUAGAAGGACCAGCUGCUACAUGAGGAUCACCCAUGUCGUAGUGCACCCAG,421,33.5,,
CUGGUCUAUGUAGGAUAUGGUGUAUAUGUAUUACCAGAAGGACAUGAGGAUCACCCAUGUGUCGUGGUAUGAGUAGGUGAUGUU,,,47.2,146
UUUUUACAUGAGGAUCACCCAUGUGAGGAUAUGGAUUCGCUGGCCGUAGCCAGUGGAUCCAGAAGGCGCGUGAU,,,90,175
UGUCGGAGCAGAGGAUAUAUACAUGAGGAUCACCCAUGUAAAUGAAUGAGCUGGAAACAGCAUGUAUAGAAGGCUGCUCCGACA,,,118,298
AACCUAAAACAGAAGGCCAGCUACAUGAGGAUCACCCAUGUCGAAUCAUGGAGGAUAUGUUGUUAUUUACUCGCAGAUGAGUGC,28.1,5.51,,
ACCGUAUGAACAUGAGGAUCACCCAUGUAUCCGAAAAGGAAUGAGGAUAUCGAUAGCAAAGCUAUCGAGAAGGCAUGGGACGGU,742,389,,
AAUCCGUCACAUGAGGAUCACCCAUGUGACCCUACUAUUGGACAGGAUAUCCAAGGGUCGAAGCGGGAGAAGGGUCACAAUGGG,32.5,51.9,,
